11 compounds from article PMC6720533 (Biomolecules & Therapeutics, 2019) can be followed below.

One experiment concerns SEM cells. Nature of the experiment: WST-1 metabolic activity assay. It counts as cell-based. The settings on record: Homo sapiens, 72 h, read-out: metabolic activity. Summed up:
(§1)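 Test compound came from a 10 mM DMSO stock. Cells were seeded at 5×10^4/well in triplicate with 5 or 10 μM final compound; controls got matched DMSO. After 72 h at 37°C, 5% CO2, WST-1 was added for a further 3 h. Absorbance was read at 450 nm (reference 620 nm), and metabolic activity given as % of DMSO control.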
In general terms: Tetrazolium assays rely on reduction of a dye to a coloured formazan, in cell work by metabolically active cells.

The subject of a further experiment is Jurkat cells. The experiment is described as follows: WST-1 metabolic activity assay. In kind it is cell-based. The note with it: Homo sapiens, 72 h, read-out: metabolic activity. A digest of the protocol: as §1
The target in the next experiment is recombinant human CK2α1 (Homo sapiens, UniProt P68400). The experiment is described as follows: CK2 kinase activity assay. In kind it is biochemical. The note with it: 10 μM ATP, 60 min. A digest of the protocol: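 Recombinant human CK2α1 (50 ng) was incubated with 2.5 μg CK2α1 substrate, 10 μM ATP, and test compound, reference inhibitor or DMSO for 60 min at room temperature. ADP-Glo reagent stopped the reaction and depleted remaining ATP. Detection reagent then converted ADP to ATP for luciferase/luciferin luminescence, which tracks the ADP formed as the measure of kinase activity.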
recombinant human CK2α1, sequence (P68400 whole entry): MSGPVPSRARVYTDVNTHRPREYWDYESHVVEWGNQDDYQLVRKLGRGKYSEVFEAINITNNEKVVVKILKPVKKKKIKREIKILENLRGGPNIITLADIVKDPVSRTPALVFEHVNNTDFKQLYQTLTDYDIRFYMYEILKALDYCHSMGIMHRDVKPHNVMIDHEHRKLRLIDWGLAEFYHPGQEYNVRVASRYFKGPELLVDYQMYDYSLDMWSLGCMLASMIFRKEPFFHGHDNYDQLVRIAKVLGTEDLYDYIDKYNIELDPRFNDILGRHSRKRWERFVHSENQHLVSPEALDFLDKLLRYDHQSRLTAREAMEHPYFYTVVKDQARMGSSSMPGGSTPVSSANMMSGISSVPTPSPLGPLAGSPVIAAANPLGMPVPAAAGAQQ

The next experiment relates to RS4;11 cells. The experiment is described as follows: WST-1 metabolic activity assay. In kind it is cell-based. The note with it: Homo sapiens, RS4-11, 72 h, read-out: metabolic activity. Summed up:
as §1

In a further experiment the test system is CEM cells. The experiment is described as follows: WST-1 metabolic activity assay. The settings on record: Homo sapiens, CCRF-CEM, 72 h, read-out: metabolic activity. It counts as cell-based. A digest of the protocol: as §1

`Cc1ccc2cc(-c3ccccc3)nc(N)c2c1` [FX-43, 7-Methyl-3-phenylisoquinolin-1-amine]: in the experiment on SEM cells, the activity at 5 µM came out at 94.7% and the activity at 10 µM turned out to be 94.3%. In addition, in the experiment on Jurkat cells, the viability at 5 µM was determined as 107% and the viability at 10 µM was 104%.

For `O=C(O)c1ccc2c(c1)nc(Nc1cccc(Cl)c1)c1ccncc12` [CX-4945, reference compound], the CK2 enzyme activity entry at recombinant human CK2α1 (0.1 μM) was “Reduction of CK2 enzyme activity”. The “CK2 enzyme activity compared to DMSO (100%)” value on recombinant human CK2α1 (1 μM) worked out at 3.4 ± 0.3%.

Turning to `O=c1c2cc(Cl)ccc2nc2n1Cc1ccccc1-2` [FX-3, 8-Chloroisoindolo[1,2-b]quinazolin-10(12H)-one], the activity at 5 µM in the experiment with RS4;11 cells was 73.8%; in the experiment on SEM cells, 32%. Moreover, the activity at 10 µM in the experiment on RS4;11 cells was found to be 40.2%; with SEM cells, 26.7%. Also, the figures for the viability at 5 µM in the experiment with CEM cells and with Jurkat cells were 76.2% and 57.9%, respectively. The figures for the viability at 10 µM in the experiment with CEM cells and in the experiment on Jurkat cells were 86% and 77%, respectively.

Take `CC(=O)c1ccc2c(=O)n3c(nc2c1)-c1ccccc1C3` [FX-1, 7-Acetylisoindolo[1,2-b]quinazolin-10(12H)-one]: in the experiment with RS4;11 cells, the activity at 5 µM came to 99.3% and the activity at 10 µM was 94.4%. Moreover, in the experiment on CEM cells, the viability at 5 µM was 87.1% and the viability at 10 µM came to 83.9%. In addition, in the experiment on SEM cells, the activity at 5 µM turned out to be 107% and the activity at 10 µM was found to be 97.7%. Moreover, in the experiment with Jurkat cells, the viability at 5 µM was found to be 93.4% and the viability at 10 µM was found to be 68.5 ± 14.8%.

On to `Cc1cc(C)c2nc3n(c(=O)c2c1)Cc1ccccc1-3` [FX-8, 6,8-Dimethylisoindolo[1,2-b]quinazolin-10(12H)-one], for which, in the experiment on RS4;11 cells, the activity at 5 µM is 61.5% and the activity at 10 µM is 55.8%. Moreover, in the experiment with CEM cells, the viability at 5 µM stood at 97% and the viability at 10 µM turned out to be 85%. Moreover, in the experiment with SEM cells, the activity at 5 µM turned out to be 23.3% and the activity at 10 µM stood at 14.5%. In the experiment with Jurkat cells, the viability at 5 µM worked out at 95.2% and the viability at 10 µM came out at 92.5%.

As for `Cc1ccc2c(=O)n3c(nc2c1)-c1ccc(F)cc1C3` [FX-5, 2-Fluoro-7-methylisoindolo[1,2-b]quinazolin-10(12H)-one], in the experiment on RS4;11 cells, the activity at 5 µM worked out at 91.4% and the activity at 10 µM is 86.7%. Also, in the experiment on CEM cells, the viability at 5 µM was determined as 101% and the viability at 10 µM stood at 95%. Further, in the experiment with SEM cells, the activity at 5 µM was determined as 91.7% and the activity at 10 µM turned out to be 74.7%. In addition, in the experiment with Jurkat cells, the viability at 5 µM turned out to be 94% and the viability at 10 µM came to 96.5%.

As to `Cc1ccc2c(=O)n3c(nc2c1)-c1ccccc1C3` [FX-4, 7-Methylisoindolo[1,2-b]quinazolin-10(12H)-one], in the experiment with RS4;11 cells, the activity at 5 µM is 91.2% and the activity at 10 µM was 85.9%. In the experiment on CEM cells, the viability at 5 µM turned out to be 102% and the viability at 10 µM was determined as 90.6%. Moreover, in the experiment with SEM cells, the activity at 5 µM worked out at 96.8% and the activity at 10 µM was determined as 64.9%. In the experiment on Jurkat cells, the viability at 5 µM worked out at 90.4% and the viability at 10 µM stood at 86.6%.

Consider `O=c1c2ccccc2nc2n1Cc1cc(F)ccc1-2` [FX-6, 2-Fluoroisoindolo[1,2-b]quinazolin-10(12H)-one], for which the values for the activity at 5 µM in the experiment with RS4;11 cells and in the experiment on SEM cells were 76.6% and 72.1%, respectively. Besides, the results for the activity at 10 µM in the experiment on RS4;11 cells and with SEM cells were 67.1% and 51.4%, respectively. Moreover, the viability at 5 µM in the experiment on CEM cells was 93.2%; in the experiment with Jurkat cells, 105%. In addition, the viability at 10 µM with CEM cells came out at 107%; with Jurkat cells, 97.5%.

For `COc1ccc2c(N)nc(-c3ccccc3)cc2c1` [FX-42, 6-Methoxy-3-phenylisoquinolin-1-amine], in the experiment on SEM cells, the activity at 5 µM was 66.7% and the activity at 10 µM turned out to be 24.5%. For the same compound, in the experiment on Jurkat cells, the viability at 5 µM worked out at 88.4% and the viability at 10 µM stood at 32.4%.

Consider `Cc1ccc2nc3n(c(=O)c2c1)Cc1ccccc1-3` [FX-7, 8-Methylisoindolo[1,2-b]quinazolin-10(12H)-one], for which the activity at 5 µM in the experiment with RS4;11 cells came to 61.3%; in the experiment on SEM cells, 52.1%. For the same compound, the activity at 10 µM in the experiment on RS4;11 cells was 49.4%; in the experiment with SEM cells, 25.2%. Also, the viability at 5 µM stood at 96.1% in the experiment on CEM cells and 91.4% with Jurkat cells. For the same compound, the viability at 10 µM is 85% in the experiment with CEM cells and 84.3% with Jurkat cells.

As to `O=c1c2ccc(F)cc2nc2n1Cc1ccccc1-2` [FX-2, 7-Fluoroisoindolo[1,2-b]quinazolin-10(12H)-one], in the experiment on RS4;11 cells, the activity at 5 µM came to 97.3% and the activity at 10 µM came to 79.8%. For the same compound, in the experiment on CEM cells, the viability at 5 µM was 86.3% and the viability at 10 µM was determined as 77.2%. Further, in the experiment on SEM cells, the activity at 5 µM was 100% and the activity at 10 µM turned out to be 69.8%. For the same compound, in the experiment with Jurkat cells, the viability at 5 µM was 81.3% and the viability at 10 µM is 54.3%.
